High-throughput results as filed in PubChem.
DAT uptake mod: changed hDAT dopamine uptake under cocaine IC80, either direction, primary screen, cocaine antagonist project, cell-based, LLC-PK1 hDAT, [14C]-dopamine uptake, MLSMR. Sodium-dependent dopamine transporter (Homo sapiens), Q01959. LLC-PK1 hDAT cells, [14C]-dopamine uptake with cocaine IC80; actives deviate in either direction. B-score at 10 µM. 110,000 compounds, 1.3% hits. AID 449768, 2010;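 active means Z score or B-score, a plate-position-corrected score, falls beyond the plate's 99.7% confidence bounds, in either direction; inactive means both scores lie inside the 99.7% bounds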;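 further: scored against the spread of the other compound wells on the same plate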
Target sequence (Q01959 whole entry, looked up): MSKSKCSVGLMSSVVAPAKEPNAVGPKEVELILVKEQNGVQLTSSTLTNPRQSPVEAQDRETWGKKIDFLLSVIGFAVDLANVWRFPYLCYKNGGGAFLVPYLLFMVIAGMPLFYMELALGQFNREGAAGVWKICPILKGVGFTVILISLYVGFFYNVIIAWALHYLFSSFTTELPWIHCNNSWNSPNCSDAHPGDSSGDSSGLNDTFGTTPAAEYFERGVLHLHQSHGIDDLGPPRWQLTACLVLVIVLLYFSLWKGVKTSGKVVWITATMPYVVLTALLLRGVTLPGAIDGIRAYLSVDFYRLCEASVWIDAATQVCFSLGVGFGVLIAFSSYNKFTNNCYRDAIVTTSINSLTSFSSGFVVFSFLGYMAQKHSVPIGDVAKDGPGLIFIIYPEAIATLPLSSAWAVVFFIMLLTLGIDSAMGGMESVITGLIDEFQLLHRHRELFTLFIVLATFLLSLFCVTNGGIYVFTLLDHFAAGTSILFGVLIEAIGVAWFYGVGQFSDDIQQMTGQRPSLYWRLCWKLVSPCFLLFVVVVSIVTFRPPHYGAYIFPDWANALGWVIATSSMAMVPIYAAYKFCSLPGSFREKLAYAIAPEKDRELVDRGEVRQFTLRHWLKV
RAM inhibit: inhibitors of the yeast RAM network, primary screen, dse1pr::URA3 reporter, 5-FOA selection; S. cerevisiae dse1pr::URA3 reporter, 5-FOA growth OD615, 2 d; analog-sensitive cbk1-as2 kinase mutant strain; 190,000 compounds, 1.8% hits; inhibition, % at 50 µM;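 active means inhibition above a set limit, 3 SD over mean compound inhibition, cut at about 8.4% in these data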;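 further: 0% = DMSO-only wells with no growth and 100% = 10 µM 1-NA-PP1 full growth; inhibition rescues growth on 5-FOA so higher OD means more RAM inhibition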
BB579 growth dn: growth inhibitors of yeast BB579 in restrictive medium, primary screen, yeast lifespan-shortening project, S. cerevisiae; 140,000 compounds, 0.51% hits; AID 804, 2007; OD615, 48 h; inhibition, % at 10 µM;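 active means inhibition above a set limit, 3 SD over the mean compound inhibition, cut at about 44% in these data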
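Assay system: S. cerevisiae DeaD strain BB579 yeast. Medium: CSMM-D restrictive synthetic medium containing dextrose (glucose). Times: 4 h cell preincubation, 48 h compound exposure, 30 °C humidified. Signal: OD615 turbidity measurement. Benchmarks: positive control amphotericin B 10 µg/mL.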
WT yeast gro inh: growth inhibition of WT strain, primary screen, mitochondrial fusion inhibitor project, WT and mutant strains, chemical genetic. AID 1362, 2008. inhibition, % at 10 µM. 190,000 compounds, 2.1% hits. mitochondrial fusion phenotypic screen; in the data active means inhibition above about 58%; tested in S. cerevisiae
Yeast life ext: compounds extending yeast replicative lifespan, primary screen, S. cerevisiae, OD615 | S. cerevisiae growth with nicotinamide; deaD strain in restrictive glucose medium | 130,000 compounds, 0.68% hits | inhibition of the nicotinamide effect, % at 10 µM;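 active means inhibition above a set limit, placed 3 SD over the median of all compounds, cut at about 26% in these data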;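 further: 0% = nicotinamide-treated wells and 100% = cells grown without nicotinamide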
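Buffer or medium: CSMM-D glucose medium, restrictive; test system: modified budding yeast, DeaD strain; compound: single dose 10 µM compound, 0.25% DMSO; schedule: culture preincubation 4 h, compound exposure 48 h, both 30 °C; detection: optical density (absorbance) at 615 nm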
Measles CPE: compounds protecting cells from measles virus cytopathic effect, primary screen, measles RdRp inhibitor project, single point, MLSMR library, absorbance | Measles virus-infected cells, CPE protection | 140,000 compounds, 1.5% hits | protection (pct of control), % at 4 µM; in the data active means protection mostly above about 24%, no sharp cut-off; inactive means mostly below about 26%
RAM 5-FOA: 5-FOA growth of efflux-deficient control yeast, dose response, counter-screen for RAM network inhibitor project, S. cerevisiae, OD615; shares compounds with RAM inhibit; S. cerevisiae efflux-deficient reporter strain, 5-FOA growth OD615, 2 days; max inhibition, %; 1,200 tested, under 10 active; AID 1305, 2008; call rule not given here;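 further: plate controls were vehicle for no effect and reference inhibitor for full effect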
* marks the source's active call; other numbers are inactive results; / = not tested or not shown. The list is not random: actives were taken first. Their share in the collection is about 6.1%.

SMILES	DAT uptake mod	RAM inhibit	BB579 growth dn	WT yeast gro inh	Yeast life ext	Measles CPE	RAM 5-FOA
Cc1cc(NC(=O)COC(=O)C(Nc2ccc(C(F)(F)F)cc2Cl)C(C)C)no1 (stereo not given)	0.2	13*	-34	79*	-4	14	6
CCCc1cc(C(=O)OC)c(NC(=O)c2cc(C)on2)s1	-0.67	12*	-23	7	/	16	2
C=C(CC1([C@@H](NP(=O)(c2ccccc2)c2ccccc2)[C@H]2C[C@@H]2CCCC)CC1)c1ccccc1	-0.26	21*	-21	17	4	3	7
O=C(/C=C/c1ccccc1[N+](=O)[O-])N1CCN(C(=O)c2ccco2)CC1	/	1	/	-9	/	/	/
CCCCNS(=O)(=O)c1ccc(NC(=O)C(Sc2ccccc2)c2ccccc2)cc1 (stereo not given)	/	14*	-19	17	3	11	1
O=C(CNC(=S)N(Cc1ccccc1)Cc1ccccc1F)NCCc1ccc(Cl)cc1	/	36*	/	75*	/	/	3
O=C(O)c1cc(Sc2ccc(Br)cc2)nc2ccccc12	/	11*	/	9	/	/	3
CCC(=O)NC(=S)Nc1ccc(NC(=S)NC(=O)c2ccccc2)cc1	/	13*	/	/	/	/	4
CC(=O)c1c(C)[nH]c(C(=O)NCc2cccc(Cl)c2)c1C	/	2	/	-9	/	/	/
CSCCC(NS(=O)(=O)c1ccc(Cl)cc1)C(=O)OCc1c(Cl)cccc1Cl (stereo not given)	/	7	-29	53	14	6	/
Fc1ccc(NC(=S)NCCN2CCOCC2)c(F)c1F	/	2	/	0	/	/	/
COc1nc2ccc(C)cc2cc1-c1noc(-c2ccccc2)n1	0.7	12*	-53	9	-26	6	3
Cc1nnc(SCC(=O)c2ccc(C(C)C)cc2)s1	/	-1	/	7	/	/	/
Cc1c(NC(=S)NC(=O)Cc2ccccc2)cccc1C(=O)O	-0.12	22*	-22	13	1	4	1
Cc1cccc(NC(=O)/C(C#N)=C/c2ccc(Sc3ccccc3)o2)c1C	/	14*	-20	-9	4	7	9
CCNC(=S)NNC(=O)c1cc(-c2cccc(OC)c2)nc2ccccc12	/	5	3	9	-1	3	/
CCCOc1ccc(-c2nn(-c3ccccc3)cc2/C=C2\SC(N)=NC2=O)cc1C	/	13*	-26	-24	7	17	9
COc1cccc(CN(Cc2ccco2)S(=O)(=O)c2ccc(S(=O)(=O)NCc3ccccc3)cc2)c1OC	-0.013	14*	-44	8	/	12	4
Cc1ccc(NN=C2c3ccccc3-c3ccccc32)cc1	/	15*	-21	16	-3	14	5
O=C(COC(=O)CCc1c[nH]c2ccccc12)NC(c1ccccc1)c1ccccc1	/	17*	-22	3	-5	13	2
CCOC(=O)/C=C/COc1ccccc1[N+](=O)[O-]	/	-1	/	-19	/	/	/
CCOC(=O)C1=C(N)OC2=C(C(=O)CC(C)(C)C2)C1c1ccc(C)s1 (stereo not given)	/	17*	/	2	/	/	2
COc1ccccc1CN1CCNC(=O)C1CC(=O)NCc1cn(C)nc1C (stereo not given)	/	2	/	-3	/	/	/
CCN(CC)S(=O)(=O)c1ccc(N2CCOCC2)c(NC(=O)Cc2ccccc2)c1	/	0	-32	-1	4	5	/
C=C(C)COc1ccc(-c2[nH]ncc2Oc2ccccc2OCC)c(O)c1	0.79	16*	-5	-21	-15	19	2
SMILES	DAT uptake mod	RAM inhibit	BB579 growth dn	WT yeast gro inh	Yeast life ext	Measles CPE	RAM 5-FOA
COc1ccc(Nc2nc(-c3ccccc3)nc3ccccc23)c(OC)c1	/	2	/	33	/	/	/
CCCCSC1=N/C(=C/c2ccsc2)C(=O)N1c1ccccc1	/	16*	-15	22	0	13	3
O=C(/C=C/c1ccc(Cl)cc1Cl)NCc1ccncc1	2.3*	2	-12	25	-21	15	/
O=S(=O)(NCCSCc1ccc(Cl)cc1Cl)c1ccc2c(c1)OCCO2	0.42	12*	-43	73*	1	3	3
COc1ccc(S(=O)(=O)N(CCCN2CCOCC2)Cc2cccc3ccccc23)cc1	0.99	0	-31	26	-4	3	/
CC(C)(C)c1ccc(/C=C2\SC(=O)N(CCNC(=O)c3cccc(S(=O)(=O)N4CCOCC4)c3)C2=O)cc1	/	4	-36	9	3	8	/
Nc1ccccc1C#CCCCCO	-0.067	-1	-4	-6	-2	20	/
Cc1ccc(Oc2nc(-c3cccnc3)nc3ccccc23)c([N+](=O)[O-])n1	/	3	/	-4	/	/	/
CCCCN(CCCC)S(=O)(=O)c1ccc(NS(=O)(=O)c2ccc(NC(C)=O)cc2)cc1	1.5	17*	-65	1	4	11	2
CCc1c(C#N)c(SCc2c(C)noc2C)nc2c1C(=O)CC(C)(C)C2	/	12*	-1	15	14	13	3
CC(C)COC(=O)/C(C#N)=C/c1cn(Cc2ccccc2)c2ccccc12	/	19*	-36	6	5	9	11
COC(=O)CCCCCN1C(=O)NC(C2CC2)C(C(=O)OCc2ccccc2)=C1C (stereo not given)	0.25	/	/	/	/	/	/
O=c1[nH][nH]c(-c2ccccc2)c1C=Nc1ccc(C(F)(F)F)cc1	/	2	/	-1	/	/	/
O=C(CCCN1C(=O)/C(=C/c2cccs2)SC1=S)Nc1ccccn1	/	1	/	-10	/	/	/
Cc1cccc(-c2ncc(CN3CCN(CC(C)C)C(CCO)C3)cn2)c1 (stereo not given)	/	2	/	19	/	/	/
Cc1cccc(C)c1-n1c(C)cc(/C=N\NC(=O)CC(=O)NC2CCCCC2)c1C	/	0	-30	12	7	19	/
COc1ccc(CN2C(=O)/C(=C/c3ccc(-c4ccc(Cl)c(C(=O)O)c4)o3)SC2=S)cc1	/	6	/	-9	/	/	/
O=C(Nc1nc2ccccc2n1CCN1CCOCC1)c1cn(-c2ccccc2)nc1-c1ccccc1	/	18*	-61	34	173*	24	3
